The text below walks through data of ChEMBL document CHEMBL2074208, “P-glycoprotein inhibition by glibenclamide and related compounds” (Pflugers Arch, 1999).

The target of data set [1] is T1, ATP-dependent translocase ABCB1 (Homo sapiens, UniProt P08183). Put plainly: TP_TRANSPORTER: increase in Colchicine intracellular accumulation (Colchicine: 0.0175 uM, BM-223: 100 uM) in CEM/VBL600 cells. In kind it is functional, cell-based. The settings on record: cem/vbl600, 100 µM. Put shortly: (§1)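 1.5×10⁶ viable cells were preincubated 10 min at 37 °C with inhibitor or 0.1% DMSO. [³H]colchicine (final 1.25 µCi/ml; 17.5 nM) was added for 60 min at 37 °C. Cells were pelleted at 4 °C, washed ice-cold and counted by scintillation. Uptake is given as % of the no-inhibitor control; n≥3.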

For data set [2], the target named is Multidrug resistance protein 1a (Rattus norvegicus) (UniProt Q6PSM0). The experiment in a line: TP_TRANSPORTER: increase in Glibenclamide intracellular accumulation (Glibenclamide: 0.0525 uM, BM-223: 100 uM) in CC531mdr+ cells. In kind it is functional, cell-based. Put shortly: (§2)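 Confluent CC531mdr+ monolayers, held colchicine-free ≥12 h, were preincubated 10 min at 37 °C in buffer A with inhibitor or 0.1% DMSO. They were then exposed 60 min to [³H]glibenclamide (2.5 µCi/ml; 52.5 nM glibenclamide) with inhibitor. After an ice-cold buffer wash, acid extraction (0.1 N HNO₃) and scintillation counting, uptake was expressed as % of the inhibitor-free control; n≥3.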

The target is the same in data set [3]. Put plainly: TP_TRANSPORTER: increase in Colchicine intracellular accumulation (Colchicine: 0.035 uM, BM-223: 100 uM) in CC531mdr+ cells. In kind it is functional, cell-based. Put shortly: (§3)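 CC531mdr+ monolayers were grown to confluence and kept colchicine-free for ≥12 h. They were preincubated 10 min at 37 °C in buffer A (pH 7.4) with inhibitor or 0.1% DMSO, then incubated 60 min in buffer A with [³H]colchicine (2.5 µCi/ml; 35 nM colchicine) plus the same additions. After an ice-cold wash, radioactivity was extracted with 0.1 N HNO₃ and counted. Accumulation is given as % of the no-inhibitor control; n≥3.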

The target of data set [4] is T1, ATP-dependent translocase ABCB1. The experiment in a line: TP_TRANSPORTER: inhibition of Azidopine photoaffinity labelling (Azidopine: 0.16 uM, BM-223: 100 uM) in membranes from CEM/VBL600 cells. The settings on record: cem/vbl600, 100 µM.
The target is the same in data set [5]. The experiment in a line: TP_TRANSPORTER: increase in Colchicine intracellular accumulation (Colchicine: 0.0175 uM, BM-208: 100 uM) in CEM/VBL600 cells. In kind it is functional, cell-based. The conditions noted are these: cem/vbl600, 100 µM. In outline: as §1
For data set [6], the target named is Multidrug resistance protein 1a (Rattus norvegicus) (UniProt Q6PSM0). Put plainly: TP_TRANSPORTER: increase in Glibenclamide intracellular accumulation (Glibenclamide: 0.0525 uM, BM-208: 100 uM) in CC531mdr+ cells. In kind it is functional, cell-based. In outline: as §2
For data set [7] the target is unchanged. The experiment in a line: TP_TRANSPORTER: increase in Colchicine intracellular accumulation (Colchicine: 0.035 uM, BM-208: 100 uM) in CC531mdr+ cells. In kind it is functional, cell-based. In outline:
as §3

Data set [8] deals with T1, ATP-dependent translocase ABCB1. The experiment in a line: TP_TRANSPORTER: inhibition of Azidopine photoaffinity labelling (Azidopine: 0.16 uM, BM-208: 100 uM) in membranes from CEM/VBL600 cells. The conditions noted are these: cem/vbl600, 100 µM.
The target of data set [9] is Multidrug resistance protein 1a (Rattus norvegicus) (UniProt Q6PSM0). Put plainly: TP_TRANSPORTER: increase in Glibenclamide intracellular accumulation (Glibenclamide: 0.0525 uM, Vinblastine: 100 uM) in CC531mdr+ cells. In kind it is functional, cell-based. Put shortly:
as §2

For data set [10], the target named is T1, ATP-dependent translocase ABCB1. The experiment in a line: TP_TRANSPORTER: increase in Colchicine intracellular accumulation (Colchicine: 0.0175 uM, Vinblastine: 100 uM) in CEM/VBL600 cells. In kind it is functional, cell-based. The conditions noted are these: cem/vbl600, 100 µM. Put shortly:
as §1

For data set [11], the target named is Multidrug resistance protein 1a (Rattus norvegicus) (UniProt Q6PSM0). Put plainly: TP_TRANSPORTER: increase in Colchicine intracellular accumulation (Colchicine: 0.035 uM, Vinblastine: 100 uM) in CC531mdr+ cells. In kind it is functional, cell-based. Put shortly: as §3
The target of data set [12] is T1, ATP-dependent translocase ABCB1. The experiment in a line: TP_TRANSPORTER: increase in Colchicine intracellular accumulation (Colchicine: 0.0175 uM, Glibenclamide: 100 uM) in CEM/VBL600 cells. In kind it is functional, cell-based. The conditions noted are these: cem/vbl600, 100 µM. In outline: as §1
Data set [13] deals with Multidrug resistance protein 1a (Rattus norvegicus) (UniProt Q6PSM0). The experiment in a line: TP_TRANSPORTER: increase in Colchicine intracellular accumulation (Colchicine: 0.035 uM, Glibenclamide: 100 uM) in CC531mdr+ cells. In kind it is functional, cell-based. In outline: as §3

Structures are written as SMILES.

Chain of Multidrug resistance protein 1a (Rattus norvegicus) (Q6PSM0 as listed by the source): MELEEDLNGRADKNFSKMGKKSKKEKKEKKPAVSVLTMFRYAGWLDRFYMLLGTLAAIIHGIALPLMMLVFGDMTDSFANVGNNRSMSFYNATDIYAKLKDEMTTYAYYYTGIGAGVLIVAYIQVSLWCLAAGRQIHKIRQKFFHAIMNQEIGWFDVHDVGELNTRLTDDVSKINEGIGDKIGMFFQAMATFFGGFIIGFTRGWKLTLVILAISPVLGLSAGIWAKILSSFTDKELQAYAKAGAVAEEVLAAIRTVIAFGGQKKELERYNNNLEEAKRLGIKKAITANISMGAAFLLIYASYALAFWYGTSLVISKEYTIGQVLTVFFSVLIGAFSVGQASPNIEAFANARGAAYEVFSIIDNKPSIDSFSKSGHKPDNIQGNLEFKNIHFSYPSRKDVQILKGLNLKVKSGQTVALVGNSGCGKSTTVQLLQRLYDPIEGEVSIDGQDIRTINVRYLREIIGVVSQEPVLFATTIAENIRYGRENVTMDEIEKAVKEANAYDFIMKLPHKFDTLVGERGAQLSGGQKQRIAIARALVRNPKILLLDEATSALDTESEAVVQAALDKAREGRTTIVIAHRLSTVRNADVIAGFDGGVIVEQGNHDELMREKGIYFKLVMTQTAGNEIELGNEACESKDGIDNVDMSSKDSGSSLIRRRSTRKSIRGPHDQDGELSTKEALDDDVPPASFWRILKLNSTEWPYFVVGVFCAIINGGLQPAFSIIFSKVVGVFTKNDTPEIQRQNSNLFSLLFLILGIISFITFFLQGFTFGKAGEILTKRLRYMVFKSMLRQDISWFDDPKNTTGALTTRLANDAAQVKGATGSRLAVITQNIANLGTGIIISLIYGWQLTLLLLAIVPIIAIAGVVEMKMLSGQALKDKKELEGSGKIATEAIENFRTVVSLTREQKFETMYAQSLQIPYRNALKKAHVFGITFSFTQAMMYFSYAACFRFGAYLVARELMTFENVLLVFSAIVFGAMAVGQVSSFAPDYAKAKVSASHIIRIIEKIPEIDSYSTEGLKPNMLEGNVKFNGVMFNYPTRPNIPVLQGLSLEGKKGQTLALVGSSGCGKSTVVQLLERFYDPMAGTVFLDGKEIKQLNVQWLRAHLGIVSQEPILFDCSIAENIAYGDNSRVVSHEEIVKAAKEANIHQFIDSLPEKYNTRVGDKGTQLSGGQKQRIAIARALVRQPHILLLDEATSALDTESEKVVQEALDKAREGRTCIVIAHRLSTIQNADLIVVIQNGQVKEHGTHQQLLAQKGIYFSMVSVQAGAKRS
T1 sequence (P08183 whole entry): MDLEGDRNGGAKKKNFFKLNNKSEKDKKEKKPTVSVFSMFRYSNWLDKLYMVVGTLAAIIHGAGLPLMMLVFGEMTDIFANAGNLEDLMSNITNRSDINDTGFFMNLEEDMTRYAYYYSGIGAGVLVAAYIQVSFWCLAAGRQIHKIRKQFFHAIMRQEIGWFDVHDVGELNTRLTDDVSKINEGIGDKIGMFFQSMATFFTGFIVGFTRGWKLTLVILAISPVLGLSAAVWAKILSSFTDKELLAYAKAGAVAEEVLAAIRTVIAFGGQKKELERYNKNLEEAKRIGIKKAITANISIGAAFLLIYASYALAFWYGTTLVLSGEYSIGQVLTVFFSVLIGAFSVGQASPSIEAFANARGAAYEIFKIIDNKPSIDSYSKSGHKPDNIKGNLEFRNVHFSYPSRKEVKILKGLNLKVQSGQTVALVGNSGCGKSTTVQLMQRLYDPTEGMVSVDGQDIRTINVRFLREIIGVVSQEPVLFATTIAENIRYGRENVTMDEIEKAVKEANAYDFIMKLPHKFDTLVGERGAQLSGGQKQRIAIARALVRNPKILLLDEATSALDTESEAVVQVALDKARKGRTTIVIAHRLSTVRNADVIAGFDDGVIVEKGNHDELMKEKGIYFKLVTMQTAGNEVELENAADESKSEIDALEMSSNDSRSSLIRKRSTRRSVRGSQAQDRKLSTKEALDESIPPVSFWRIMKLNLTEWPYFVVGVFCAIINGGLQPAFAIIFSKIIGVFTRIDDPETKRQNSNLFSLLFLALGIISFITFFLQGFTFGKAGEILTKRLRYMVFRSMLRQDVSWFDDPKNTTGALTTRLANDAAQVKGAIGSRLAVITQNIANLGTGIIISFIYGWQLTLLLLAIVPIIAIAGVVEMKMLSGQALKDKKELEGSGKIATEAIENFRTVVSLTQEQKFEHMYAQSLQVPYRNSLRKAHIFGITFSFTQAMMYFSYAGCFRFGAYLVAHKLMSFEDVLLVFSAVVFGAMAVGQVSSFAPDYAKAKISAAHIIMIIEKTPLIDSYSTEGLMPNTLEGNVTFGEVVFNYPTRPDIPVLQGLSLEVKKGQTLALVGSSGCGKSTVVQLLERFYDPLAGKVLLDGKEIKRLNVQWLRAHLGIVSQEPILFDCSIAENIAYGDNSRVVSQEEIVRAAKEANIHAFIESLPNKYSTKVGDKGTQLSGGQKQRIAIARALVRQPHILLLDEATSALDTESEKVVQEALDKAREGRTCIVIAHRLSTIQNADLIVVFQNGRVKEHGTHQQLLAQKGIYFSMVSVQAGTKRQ

Take `COc1ccc(Cl)cc1C(=O)NCCc1ccc(S(=O)(=O)N/C(=N/C#N)NC2CCC(C)CC2)cc1` (centres undefined): the Activity entry in [1], in [2], in [3] and in [4] was “inhibitor [+]” each time.
Take `COc1ccc(Cl)cc1C(=O)NCCc1ccc(S(=O)(=O)N/C(=N/C#N)NC2CCCCC2)cc1`: the Activity entry in data set [5], in [6], in data set [7] and in data set [8] was “inhibitor [+]” each time.
Regarding `COc1ccc(CCN(C)CCCC(C#N)(c2ccc(OC)c(OC)c2)C(C)C)cc1OC` (centres undefined), the Activity result in data set [9] is “inhibitor [+]”.
In the case of `CC[C@]1(O)C[C@@H]2CN(CCc3c([nH]c4ccccc34)[C@@](C(=O)OC)(c3cc4c(cc3OC)N(C)[C@H]3[C@@](O)(C(=O)OC)[C@H](OC(C)=O)[C@]5(CC)C=CCN6CC[C@]43[C@@H]65)C2)C1` [VINBLASTINE], the Activity result in data set [10], in data set [9] and in [11] was “inhibitor [+]” each time.
On to `COc1ccc(Cl)cc1C(=O)NCCc1ccc(S(=O)(=O)NC(=O)NC2CCCCC2)cc1` [GLYBURIDE], for which the Activity entry in [12] and in data set [13] was “inhibitor [+]” in each case.
